Source: PubChem BioAssay
Sampled rows, rich in hits. Any-hit rate of the full collection: about 2.8%.
Measles CPE: protection of cells from measles virus | 140,000 compounds, 1.5% hits | protection (pct of control), % at 4 µM | AID 841 | Measles virus-infected cells, CPE protection, absorbance; in the data active = protection mostly above about 24%, no sharp cut-off; inactive = mostly below about 26%
NPY2 pot ag: human NPY-Y2 potentiation or agonism, primary screen; P49146; cells expressing NPY-Y2, potentiator/agonist read-out; activation, % at 3.6 µM; 220,000 compounds, 0.45% hits; AID 1359; in the data active = activation above about 27%;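 note: cells stimulated with NPY near EC25 plus isoproterenol at EC100; 0% = vehicle plus submaximal agonist and 100% = vehicle plus saturating agonist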
Target sequence (P49146 whole entry, looked up): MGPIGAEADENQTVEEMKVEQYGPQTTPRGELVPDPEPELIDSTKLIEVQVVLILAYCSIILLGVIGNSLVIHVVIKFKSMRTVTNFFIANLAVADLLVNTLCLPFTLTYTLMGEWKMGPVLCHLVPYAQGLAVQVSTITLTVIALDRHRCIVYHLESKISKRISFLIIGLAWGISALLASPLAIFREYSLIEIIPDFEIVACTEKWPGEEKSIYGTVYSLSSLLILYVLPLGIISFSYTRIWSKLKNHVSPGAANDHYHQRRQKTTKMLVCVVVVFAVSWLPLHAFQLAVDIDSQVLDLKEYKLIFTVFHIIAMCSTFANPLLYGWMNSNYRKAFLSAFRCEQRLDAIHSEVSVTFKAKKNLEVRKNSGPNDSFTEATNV
NPY Y1 blocker: blocks the human neuropeptide Y Y1 receptor | inhibition, % at 3.6 µM | P25929 | HEK293-CNG Y1 cells, membrane potential fluorescence; NPY at EC95, then isoproterenol | 200,000 compounds, 1% hits | AID 1040;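 active = inhibition above the campaign mean inhibition of all tested compounds plus 3 SD, cut at about 20% in these data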;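 note: 0% = DMSO wells given NPY plus isoproterenol and 100% = isoproterenol alone without NPY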
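Material: HEK293 Y1/CNG channel cell line; also added: NPY (25 nM), isoproterenol (1 µM), Ro 20-1724 (25 µM); doses: one concentration, 3.6 µM, in 0.4% DMSO; schedule: compound incubation 1 h at room temperature, readout 45 min post-stimulation; technique: membrane potential fluorescence; measure: fluorescence ratio normalized to % inhibition between controls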
NPY-Y1 PAM-ag: potentiates or activates human NPY-Y1 receptor; NPY-Y1 expressing cells, potentiator/agonist activation; activation, % at 3.6 µM; 220,000 compounds, 0.37% hits; P25929; in the data active = activation above about 33%, passing the limit was not always enough;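 note: cells stimulated with NPY at EC10 then isoproterenol at EC100; 0% = low agonist plus stimulus and 100% = saturating agonist plus stimulus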
NPY-Y2 antag: NPY-Y2 (human) receptor antagonism | NPY-Y2 expressing cells, antagonist mode | inhibition, % at 2.7 µM | 140,000 compounds, 0.99% hits | AID 793; in the data active = inhibition above about 17%;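 note: 0% = vehicle with agonist challenge and 100% = reference antagonist with challenge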
Rad51 HR inh: blocks human Rad51 in homologous recombination | inhibition, % at 10 µM | hRad51 DNA strand exchange, fluorescence dequenching | 200,000 compounds, 0.085% hits | AID 1385;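 active = inhibition above 40% at the single screening dose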;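 note: 0% = DMSO control wells and 100% = blanks with heterologous ssDNA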
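Material: Human Rad51 nucleoprotein filaments preassembled on unlabelled ssDNA | Also added: Labelled 47-mer dsDNA for strand exchange | Dosing: Single dose, 10 µM final compound | Schedule: 30-min compound preincubation and 15-min exchange, both room temperature | Technique: Fluorescence dequenching at 485/520 nm | Measure: Percent inhibition relative to plate controls and blanks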
Active calls of the source: *; · = not tested or not shown.

SMILES | Measles CPE | NPY2 pot ag | NPY Y1 blocker | NPY-Y1 PAM-ag | NPY-Y2 antag | Rad51 HR inh
O=C1[C@@H]2CSCN2C(=O)CN1Cc1ccc(F)cc1 | · | 10 | · | 30 | · | 10
Cc1nc(N2CCOCC2)c2c(C)c(C(=O)Nc3ccccc3C(F)(F)F)sc2n1 | · | -13 | 20* | -14 | · | -8
O=C(NC1CCCCC1)C(c1ccco1)N(Cc1ccco1)C(=O)c1ccco1 (centres undefined) | 0 | -18 | 13 | 9 | 9 | -6
CN(Cc1ccccc1)C(=O)CN(c1ccc(F)cc1)S(=O)(=O)c1ccc2c(c1)OCCO2 | 5 | 1 | -2 | 23 | 0 | -10
CC(=O)NC(Cc1ccc(C)cc1)C(=O)NC1CCN(c2ncccc2[N+](=O)[O-])CC1 (centres undefined) | 8 | 4 | -1 | -10 | 0 | -2
c1ccc(CN2c3ccccc3-c3nc4ccccc4n3C2c2ccccn2)cc1 (centres undefined) | 36 | -9 | 37* | -17 | 19* | -1
O=C(CCCOc1ccccc1)N1CCN(c2ccccc2)CC1 | 2 | -20 | 8 | -16 | 12 | ·
O=C(COc1ccccc1)Nc1cccc(-c2nc3cc4ccccc4cc3[nH]2)c1 | 2 | -8 | -5 | -17 | 0 | -10
CC1(C)C(c2cccs2)=[N+]([O-])C2(CCCCC/C2=N\NC(N)=O)N1O (centres undefined) | 30* | -2 | 0 | -16 | -1 | 3
Cc1ccc(-c2[nH]nc3c2C(c2cccnc2)C(C#N)=C(N)O3)cc1 (centres undefined) | 31 | 16 | -4 | 18 | -1 | ·
Nc1ncnc2c1ncn2[C@@H]1O[C@H](CO)[C@@H](O)[C@H]1O | 45* | 11 | -5 | 11 | 2 | 8
O=C(O)CCC(=O)c1ccc2c(c1)OCCO2 | 4 | -26 | 29* | -39 | 18* | 2
O=C(Oc1ccccc1[N+](=O)[O-])c1cccnc1 | 29* | 6 | 5 | 24 | 0 | ·
CC(C)(C)C(=O)COC(=O)c1ccccc1O | 8 | -23 | -1 | 1 | 2 | 2
O=C(Cn1cnc2c(nnn2Cc2ccc(Cl)cc2)c1=O)NCC1CCCO1 (centres undefined) | 48* | -4 | -3 | 17 | 2 | -2
O=C(NNc1nc(-c2ccccc2)c2cc(Br)ccc2n1)c1ccc(S(=O)(=O)N2CCOCC2)cc1 | 10 | -2 | 10 | 8 | -5 | 3
O=C(OCC(=O)c1c[nH]c2ccccc12)c1ccc(Br)o1 | 6 | 70* | -3 | 63* | 1 | 0
CCC(C)(C)NC(=O)C(c1ccccc1)N(Cc1cccs1)C(=O)Cn1nnc2ccccc21 (centres undefined) | · | -187 | 136* | -328 | 133* | 6
O=[N+]([O-])c1cc(Oc2cccnc2)cc([N+](=O)[O-])c1 | 55* | -1 | -1 | -21 | 2 | -7
CN1CCc2c(sc3nc(NN)n(Cc4ccccc4)c(=O)c23)C1 | · | 1 | · | 5 | · | -17
CCCCn1c(SCC(=O)Nc2ccc(OC)cc2)nc2ccc(N3CCOCC3)cc2c1=O | 53* | 3 | 0 | -12 | -1 | 1
COc1cc(C(C(=O)NC2CCCCC2)N(Cc2cccs2)C(=O)Cc2c[nH]c3ccccc23)cc(OC)c1OC (centres undefined) | 0 | 32* | 3 | 5 | 9 | 3
CCN(C(=O)COc1ccc(C)nc1[N+](=O)[O-])C1CCS(=O)(=O)C1 (centres undefined) | 31 | 2 | 5 | -5 | 2 | -3
CN1CCN(S(=O)(=O)c2ccc3[nH]c(=O)oc3c2)CC1 | 40* | -11 | 1 | -42 | -1 | ·
CCCNC(=O)Nc1ccc2c(c1)N(C)C(=O)c1ccccc1S2 | 60* | -3 | 0 | -3 | 0 | -4
SMILES | Measles CPE | NPY2 pot ag | NPY Y1 blocker | NPY-Y1 PAM-ag | NPY-Y2 antag | Rad51 HR inh
CC1CCN(c2nc(CN3CCCCC3)nc3scc(-c4ccccc4)c23)CC1 | 8 | -11 | 41* | -41 | 47* | -2
C=C(C)Cn1c(SCC#N)nc2ccccc2c1=O | 3 | 0 | 1 | -49 | 4 | 2
COc1cc(C2=NOC(C(=O)NCc3cccs3)C2)cc(OC)c1OC (centres undefined) | 4 | -2 | 5 | -13 | 3 | -4
COC(=O)c1sccc1NC(=O)c1cccc(OC)c1 | 19 | -29 | 7 | -14 | 6 | 2
CN(C)c1ccc(N/C(=N\S(=O)(=O)c2cccs2)c2ccccc2)cc1 | 4 | 6 | 0 | 1 | -2 | 3
CC(=O)Nc1ccc(S(=O)(=O)N2CCCC(C(=O)O)C2)cc1 (centres undefined) | · | -6 | 4 | 2 | · | 2
C[N+](C)(CC#Cc1ccccc1)CC(=O)c1ccc(Cl)cc1 | 3 | -10 | -2 | 1 | 1 | 8
O=C(O)c1cc(/C=C/c2ccc(N3CCOCC3)c([N+](=O)[O-])c2)nc2ccccc12 | · | 78* | · | 53* | · | 22
CC(=O)c1ccc(OCCOc2ccc(C#N)cc2)cc1 | · | -13 | · | -16 | · | 9
Cc1cc(NC(=O)CCN2C(=O)C3C4C=CC(C4)C3C2=O)c2ccccc2n1 (centres undefined) | 45* | 7 | -1 | 3 | 2 | 5
COc1ccc(C(=O)c2c(C)oc3ccc(O)c(CN4CCOCC4)c23)cc1 | 3 | 2 | -2 | -4 | 3 | 1
Cc1ccc(NC(=O)C2=C(c3ccccc3)S(=O)(=O)CCS2(=O)=O)cc1 | · | 55* | -7 | 56* | · | 9
C/C(=N\NC(=O)CSc1nc(C)cc(C)n1)c1ccc2c(c1)OCCO2 | · | 2 | 2 | 5 | · | 1
C/C(=N\O)C(=O)NCCCNCCCN(C)C | 49* | 4 | 1 | -6 | 3 | 5
C=CCOc1c(CNn2nnnc2N)cccc1OC | 42* | -13 | 6 | -3 | 7 | -1
CCOC(=O)C(C)Sc1ncc(OC)c(Sc2ccc(Cl)cc2)n1 (centres undefined) | 2 | -22 | 8 | -11 | 17 | 0
COc1ccc(-n2c(SCc3ccccn3)nc3c(c2=O)SCC3)cc1OC | · | -5 | 2 | 6 | · | 10
Cc1ccc(-c2[nH]ncc2/C=C(\C#N)C(=O)NC2CCCCC2)cc1 | 70* | -26 | 1 | -37 | 4 | -3
O=C(Nc1ccc(O)c2c(=O)cc(-c3ccccc3Cl)oc12)c1cccs1 | · | · | · | · | · | 3
C=CCc1cc(C)ccc1OCC(O)CN1CCN(c2ccccc2)CC1 (centres undefined) | · | 56* | -7 | 54* | 9 | 4
CC(C)(C)NS(=O)(=O)c1ccc(NS(C)(=O)=O)cc1 | 45* | 4 | -2 | 8 | 6 | -2
O=c1[nH]c(Nc2ccc3c(c2)OCCO3)nnc1Cc1ccc(Cl)cc1 | · | 2 | -5 | 2 | · | 10
FC(F)(F)c1cc(-c2ccc3c(c2)OCO3)nc(NCc2ccco2)n1 | 66* | -11 | 7 | 8 | 12 | -4
O=C(OCC(=O)N1CCCC1)c1cncc(Br)c1 | 43* | 6 | 10 | 1 | 3 | ·
O=C(O)c1cc([N+](=O)[O-])ccc1N1CCCCC1 | 21* | -13 | 2 | -34 | 0 | 3
CCOC(=O)C(NC(C)=O)(Nc1ccc(S(=O)(=O)Nc2cc(C)on2)cc1)C(F)(F)F (centres undefined) | 9 | 2 | 7 | 1 | -3 | 41*
CCOc1ccc(-c2nc(-c3cccnc3)no2)cc1 | 34* | 4 | -4 | 31 | 3 | 3
